Measured values of several laboratories.
Protocols differ between the studies behind these lines. Converted amounts (≈) assume the structure as drawn.

SMILES | tested on | assay | test system | conditions | endpoint | value
O=c1cccc(C2CCCCC2)n1O | Cryptococcus gattii | microbial growth | – | – | MIC80 | 1.7 µM (≈ 0.329 µg/mL)
CC1=CC[C@H]2O[C@]1(C)O[C@H]([C@H](C)/C=C(C)/C=C/C(O)=C1/C(=O)CNC1=O)[C@H]2C | Bacillus cereus | microbial growth | – | – | MIC | 3.13 µM
CC(C)C[C@H](NC(=O)OCc1ccccc1)C(=O)N[C@@H](Cc1c[nH]c2ccccc12)C(=O)N[C@@H](CC(C)C)C(=O)C(=O)Nc1ccccc1 | RPMI-8226 | cell growth or viability, MTS | – | 72 h | IC50 | 313 nM
COc1ccccc1Cc1cc(C)cc(=O)n1O | Cryptococcus gattii | microbial growth | – | – | MIC80 | 1.5 µM (≈ 0.368 µg/mL)
COc1ccc(C[C@H](NC(=O)[C@H](C)NC(=O)CN2CCOCC2)C(=O)N[C@@H](Cc2ccccc2)C(=O)[C@@]2(C)CO2)cc1 | RPMI-8226 | cell growth or viability, MTS | – | 72 h | IC50 | 213 nM
Cc1cc(Cc2ccccc2)n(O)c(=O)c1 | Cryptococcus gattii | microbial growth | – | – | MIC80 | 1.7 µM (≈ 0.366 µg/mL)
CC1=NN(CNC(=O)c2ccccn2)C(=O)C1=NNn1c(-c2ccccc2)nc2ccccc2c1=O | Salmonella enterica | microbial growth, broth dilution | PARATYPHI | 24 h | MIC | 104 µM
O=c1c(O)c(-c2ccc(O)c(O)c2)oc2cc(O)cc(O)c12 | Salmonella enterica | microbial growth | TYPHI | – | IC50 | 80100 nM
C[C@H]1O[C@@H](O[C@H]2[C@@H](O)C[C@H](O[C@H]3[C@@H](O)C[C@H](O[C@H]4CC[C@@]5(C)[C@H](CC[C@@H]6[C@@H]5C[C@@H](O)[C@]5(C)[C@@H](C7=CC(=O)OC7)CC[C@]65O)C4)O[C@@H]3C)O[C@@H]2C)C[C@H](O)[C@@H]1O | ReNcell VM | cell growth or viability | – | 24 h | IC50 | ~560 nM
CC(=O)c1cccc(NC(=O)C(=O)[C@H](CC(C)C)NC(=O)[C@H](CC(C)C)NC(=O)[C@H](CC(C)C)NC(=O)OCc2ccccc2)c1 | RPMI-8226 | cell growth or viability, MTS | – | 72 h | IC50 | 48.7 nM
Cc1cc(NS(=O)(=O)c2ccc(N)cc2)no1 | Salmonella enterica | microbial growth | CHOLERAESUIS | 20 h, pH 7.2 | MIC | 2050 µg/mL
CC[C@H]1OC(=O)[C@H](C)[C@@H](O[C@H]2C[C@@](C)(OC)[C@@H](O)[C@H](C)O2)[C@H](C)[C@@H](O[C@@H]2O[C@H](C)C[C@H](N(C)C)[C@H]2O)[C@](C)(O)C[C@@H](C)C(=O)[C@H](C)[C@@H](O)[C@]1(C)O | Bacillus cereus | microbial growth | – | – | MIC | 3.13 µM
CO/N=C(\C(=O)N[C@@H]1C(=O)N2C(C(=O)O)=C(CSc3nc(=O)c(=O)[nH]n3C)CS[C@H]12)c1csc(N)n1 | Salmonella enterica | microbial growth | CHOLERAESUIS | 20 h, pH 7.2 | MIC | 0.0625 µg/mL
CC(/C=C/C(O)=C1/C(=O)CNC1=O)=C\[C@@H](C)[C@H]1O[C@@]2(C)O[C@H](C(=O)[C@@H]3O[C@@]32C)[C@@H]1C | Bacillus cereus | microbial growth | – | – | MIC | 6.25 µM
COc1cccc(Cc2cc(C)cc(=O)n2O)c1 | Cryptococcus gattii | microbial growth | – | – | MIC80 | 2.3 µM (≈ 0.564 µg/mL)
O=c1[nH]cc(F)c(=O)[nH]1 | Shigella dysenteriae | microbial growth, broth dilution | – | 24 h | MIC | 4 µg/mL
CCn1cc(C(=O)O)c(=O)c2ccc(C)nc21 | Salmonella enterica | microbial growth | CHOLERAESUIS | 20 h, pH 5.5 | MIC | 1 µg/mL
CCCCCCCCCCCC(=O)OC[C@H]1O[C@@H](n2cc(C)c(=O)[nH]c2=O)C[C@@H]1O | Bacillus cereus | microbial killing, broth dilution | – | – | MBC | 8 µg/mL (≈ 18.8 µM)
CC1=NN(CNc2ccccn2)C(=O)C1=NNn1c(-c2ccccc2)nc2ccccc2c1=O | Salmonella enterica | microbial growth, broth dilution | PARATYPHI | 24 h | MIC | 55.2 µM
CCC1(c2ccc(N)cc2)CCC(=O)NC1=O (centres unmarked) | IOSE-144 | cell growth or viability, CCK-8 | – | 48 h | IC50 | > 50000 nM
COc1cc(Cc2cnc(N)nc2N)cc(OC)c1OC | Shigella dysenteriae | microbial growth, broth dilution | – | 24 h | MIC | 16 µg/mL
CO/N=C(\C(=O)N[C@@H]1C(=O)N2C(C(=O)O)=C(CSC(=O)c3ccco3)CS[C@H]12)c1csc(N)n1 | Salmonella enterica | microbial growth | CHOLERAESUIS | 20 h, pH 5.5 | MIC | 1 µg/mL
CCCCCCCCCCCC(=O)OC[C@H]1O[C@@H](n2cc(C)c(=O)[nH]c2=O)C[C@@H]1OC(=O)c1ccc(C(C)(C)C)cc1 | Bacillus cereus | microbial growth, broth dilution | – | – | MIC | 2 µg/mL
